Here are results for 1 compound from ChEMBL document CHEMBL3352115, “Discovery of APD334: Design of a Clinical Stage Functional Antagonist of the Sphingosine-1-phosphate-1 Receptor” (ACS Med Chem Lett, 2014).

pEC50, pIC50: −log10 of the molar value.

Data set [1] is described as follows: Ratio of drug level in brain to plasma of Sprague-Dawley rat at 14.5 ug/hr/kg dosed as constant infusion measured after 48 hrs. It counts as ADME, organism-based. To be noted: iv, read-out: BPR. The method, boiled down:
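Male Sprague–Dawley rats given 48 h constant infusion at 14.5 μg/h/kg; brain and plasma concentrations measured at 48 h to give B/P ratio.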

A further data set concerns the target Cytochrome P450 2C19 (Homo sapiens, UniProt P33261). Description: Inhibition of CYP2C19 (unknown origin). The data set is classed as ADME.
A further data set has as its system Salmonella typhimurium. Description: Genotoxicity in Salmonella typhimurium in presence of rat liver S9 fraction by Ames bacterial reverse mutation assay. The data set is classed as toxicity, organism-based. The note with it: salmonella enterica subsp. enterica serovar typhimurium.
Data set [2] addresses Sphingosine 1-phosphate receptor 1 (Homo sapiens, UniProt P21453). In words: Induction of internalization of HA-tagged human S1P1 receptor expressed in CHO cells. The data set is classed as cell-based. An outline of the steps:
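CHO cells expressing HA-tagged human S1P1; receptor internalization measured, IC50 derived.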

The target in data set [3] is Sphingosine 1-phosphate receptor 3 (Homo sapiens, UniProt Q99500). Description: Agonist activity at human S1P3 receptor by beta-arrestin recruitment assay. For orientation: Activated receptors often draw arrestin, which recruitment assays turn into a signal.
Chain of Sphingosine 1-phosphate receptor 3 (Q99500 whole entry): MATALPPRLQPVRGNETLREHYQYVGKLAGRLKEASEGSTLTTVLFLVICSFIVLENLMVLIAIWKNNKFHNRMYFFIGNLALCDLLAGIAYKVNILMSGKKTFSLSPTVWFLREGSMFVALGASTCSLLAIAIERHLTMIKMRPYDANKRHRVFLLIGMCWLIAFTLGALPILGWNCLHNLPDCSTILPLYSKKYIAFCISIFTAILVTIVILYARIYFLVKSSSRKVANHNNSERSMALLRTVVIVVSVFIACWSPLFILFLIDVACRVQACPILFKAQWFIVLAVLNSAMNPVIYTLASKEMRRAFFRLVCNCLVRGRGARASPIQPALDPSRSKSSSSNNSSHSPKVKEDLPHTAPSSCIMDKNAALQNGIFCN
Data set [4] deals with Sphingosine 1-phosphate receptor 5 (Homo sapiens) (UniProt Q9H228). In words: Agonist activity at human S1P5 receptor by beta-arrestin recruitment assay relative to S1P.
Chain of Sphingosine 1-phosphate receptor 5 (Homo sapiens) (Q9H228 whole entry): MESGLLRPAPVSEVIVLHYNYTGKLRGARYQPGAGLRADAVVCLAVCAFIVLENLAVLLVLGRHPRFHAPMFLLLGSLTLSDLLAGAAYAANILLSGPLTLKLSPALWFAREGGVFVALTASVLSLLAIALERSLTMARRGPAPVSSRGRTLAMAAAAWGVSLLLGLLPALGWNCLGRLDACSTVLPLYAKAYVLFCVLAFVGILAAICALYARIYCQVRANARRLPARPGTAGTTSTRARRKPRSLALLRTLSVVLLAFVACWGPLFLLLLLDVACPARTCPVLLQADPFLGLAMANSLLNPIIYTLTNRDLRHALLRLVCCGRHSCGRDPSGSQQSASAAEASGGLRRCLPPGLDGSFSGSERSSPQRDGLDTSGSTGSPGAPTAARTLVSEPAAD
A short description of data set [5]: AUC (0 to infinity) in monkey at 1 mg/kg, iv or 3 mg/kg, po. It counts as ADME, organism-based, Macaca mulatta. The note with it: rhesus monkey, plasma. An outline of the steps:
(§1)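 Preclinical iv/po PK; amorphous free acid dosed orally as a suspension in 0.5% methyl cellulose; clearance and Vss from intravenous administration.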

The nature of data set [6]: Elimination half life in mouse at 1 mg/kg, po. On the set-up: dose 1 mg/kg, route oral. The note with it: in vivo, read-out: beta t1/2 (converted). The data set is classed as ADME, organism-based. An outline of the steps: as §1
Data set [7] can be described thus: Elimination half life in monkey at 3 mg/kg, po. On the set-up: dose 3 mg/kg, route oral. The note with it: rhesus monkey, in vivo, read-out: beta t1/2 (converted). It counts as ADME, organism-based, Macaca mulatta. An outline of the steps: as §1
A short description of data set [8]: Oral bioavailability in monkey at 3 mg/kg. It counts as ADME, organism-based, Macaca mulatta. The note with it: rhesus monkey, in vivo.

Chain of Cytochrome P450 2C19 (P33261 whole entry): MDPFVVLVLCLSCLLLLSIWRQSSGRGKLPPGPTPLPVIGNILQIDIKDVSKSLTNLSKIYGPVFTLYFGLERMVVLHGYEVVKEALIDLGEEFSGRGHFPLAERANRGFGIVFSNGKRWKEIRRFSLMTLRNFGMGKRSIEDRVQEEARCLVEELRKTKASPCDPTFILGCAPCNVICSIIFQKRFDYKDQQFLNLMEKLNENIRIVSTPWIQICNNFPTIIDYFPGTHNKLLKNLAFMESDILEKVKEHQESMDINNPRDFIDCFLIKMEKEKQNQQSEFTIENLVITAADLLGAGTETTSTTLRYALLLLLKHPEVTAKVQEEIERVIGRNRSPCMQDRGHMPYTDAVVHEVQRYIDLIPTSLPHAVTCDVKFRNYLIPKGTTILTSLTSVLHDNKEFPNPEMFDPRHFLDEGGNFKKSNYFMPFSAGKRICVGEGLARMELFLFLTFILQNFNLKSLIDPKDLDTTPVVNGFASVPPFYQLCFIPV
Chain of Sphingosine 1-phosphate receptor 1 (P21453 whole entry): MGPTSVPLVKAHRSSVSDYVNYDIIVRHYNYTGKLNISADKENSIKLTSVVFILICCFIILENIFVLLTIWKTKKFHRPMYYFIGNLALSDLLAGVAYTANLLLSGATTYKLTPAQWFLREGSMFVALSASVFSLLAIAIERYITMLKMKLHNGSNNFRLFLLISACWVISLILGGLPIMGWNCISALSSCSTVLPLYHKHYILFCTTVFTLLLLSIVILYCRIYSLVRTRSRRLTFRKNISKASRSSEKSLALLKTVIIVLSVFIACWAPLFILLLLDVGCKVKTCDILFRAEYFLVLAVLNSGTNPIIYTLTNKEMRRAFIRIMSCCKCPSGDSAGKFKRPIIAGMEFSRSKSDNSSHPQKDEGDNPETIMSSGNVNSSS

Usually pIC50 stands for the negative decadic logarithm of the IC50, by convention in mol/L. What is called pEC50 is −log10 of the EC50, conventionally taken in molar units. The term Emax denotes the size of the effect at its maximum, as opposed to the concentration needed. The term AUC(0-inf) denotes total exposure, with the tail of the curve extrapolated. What is called bioavailability is the share of a dose that reaches the circulation, judged against a reference dose that is usually intravenous. Take `O=C(O)C[C@H]1CCc2c1[nH]c1ccc(OCc3ccc(C4CCCC4)c(C(F)(F)F)c3)cc21` [ETRASIMOD]: in [1], the Kp at 48 h came out at 1.9. Moreover, the values for the pIC50 (on Cytochrome P450 2C19; in [2]) were < 4.30 and 8.73, respectively. Also, the Activity entry in the data set on Salmonella typhimurium is given as “Non-toxic”. Further, the negative-log EC50 (pEC50) in data set [3] is < 5.00. For the same compound, the Emax in [4] was 73%. In addition, the total exposure AUC(0-inf) in data set [5] came out at 23100 ng·h/mL. For the same compound, the half-life in data set [6] was 12.3 h; in [7], 6.37 h. The compound further yielded a bioavailability in [8] of 43.8%.
